How the values were obtained:
[1] = system: Human betaherpesvirus 5; assay: In vitro antiviral activity against human cytomegalovirus by plaque method.; assay type: functional, organism-based
How it was run: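 HCMV plaque reduction assay; result given as IC50 (concentration reducing plaque number by 50%). Averages from two or four experiments, some from a single experiment; highest concentration tested 100.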

[2] = system: KB; assay: In vitro inhibition of KB cell proliferation.; assay type: functional, cell-based, Homo sapiens
How it was run: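 KB cells grown over two population doublings of untreated controls with compound; proliferation quantified by crystal violet staining and spectrophotometric reading of dye eluted from stained cells. Values are IC50s averaged from two or four experiments, some from a single experiment.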

[3] = system: Human betaherpesvirus 5; assay: In vitro antiviral activity against human cytomegalovirus by yield reduction assay.; assay type: functional
How it was run: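 HCMV yield reduction assay; result given as IC90. Averages from two or four experiments, some single; highest concentration tested 100.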

[4] = system: Human alphaherpesvirus 1; assay: Antiviral activity against herpes simplex virus type 1(HSV-1) ELISA method; assay type: functional, organism-based
[5] = system: HFF; assay: Visual cytotoxicity scored on HFF cells at the time of HCMV plaque enumeration.; assay type: functional, cell-based, Homo sapiens
How it was run: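 Stationary HFF cells not affected by the plaque-assay virus examined microscopically for cytotoxicity, scored at the time HCMV plaques were counted. Top concentration tested 100; averages of two or four experiments, some single.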

[6] = system: L1210; assay: Inhibition of L1210 murine leukemic cells proliferation in vitro; assay type: functional, cell-based, Mus musculus
How it was run: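 L1210 murine leukemia cells grown with compound; cell counts taken at 0, 48 and 96 h. Where growth rate in treated cultures fell during the run, the 48–96 h rate was used.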

IC50 ([1]; Human betaherpesvirus 5) [µM] | IC50 ([2]; Homo sapiens, KB) [µM] | IC90 ([3]; Human betaherpesvirus 5) [µM] | IC50 ([4]; Human alphaherpesvirus 1) [µM] | IC50 ([6]; Mus musculus, L1210) [µM] | SMILES | IC50 ([5]; Homo sapiens, HFF) [µM] | IC50 ([2]; kb) [µM] | IC90 [3] [µM] | IC50 [1] [µM] | IC50 [4] [µM] | IC50 ([5]; hff) [µM] | IC50 ([6]; l1210) [µM]
1.6 | 2.5 | 41 | 28 | 2 | N=C(S)c1cn([C@@H]2O[C@H](CO)[C@@H](O)[C@@H]2N)c2ncnc(N)c12 | 73 |  |  |  |  |  | 
 |  |  |  |  | N#Cc1cn([C@@H]2O[C@H](CO)[C@@H](O)[C@H]2O)c2ncnc(N)c12 (stereo in doubt; 6) [TOYOCAMYCIN] |  | 17 | 14 |  |  |  | 
5.1 | 176 | > 100 | 41 |  | N#Cc1cn(C2C=CC(CO)O2)c2ncnc(N)c12 (stereo not given) | > 100 |  |  |  |  |  | 
0.4 | 4 | 1.4 | 2.6 | 0.1 | N#Cc1cn(C2OC(CO)CC2O)c2ncnc(N)c12 (stereo not given) | 3 |  |  |  |  |  | 
19 | 88 | 90 | 21 |  | N#Cc1cn(C2CCC(CO)O2)c2ncnc(N)c12 (stereo not given) | > 100 |  |  |  |  |  | 
0.5 | 3 | 3 | 58 | 0.6 | NC(=S)c1cn(C2OC(CO)CC2O)c2ncnc(N)c12 (stereo not given) | 2.1 |  |  |  |  |  | 
2.5 | 11 | 12 | 6 | 24 | NC(=S)c1cn(C2CCC(CO)O2)c2ncnc(N)c12 (stereo not given) | 29 |  |  |  |  |  | 
 |  |  |  |  | N#Cc1cn([C@@H]2O[C@H](CO)[C@@H](O)[C@H]2O)c2ncnc(N)c12 (stereo in doubt; 2) [TOYOCAMYCIN] |  | 0.1 | 0.3 | 0.3 | 0.4 | 0.3 | 0.1
5.7 | 7 | 15 | 8.2 | 3.9 | NC(=S)c1cn([C@H]2C[C@H](O)[C@@H](CO)O2)c2ncnc(N)c12 | 41 |  |  |  |  |  | 
3.1 | 0.5 |  |  | 3 | C[C@H]1OC(n2cc(C(=N)S)c3c(N)ncnc32)[C@H](O)[C@@H]1O (stereo not given in full) | 3.2 |  |  |  |  |  | 
35 | 25 | 13 | 4.5 | 80 | N#Cc1cn([C@H]2C[C@H](O)[C@@H](CO)O2)c2ncnc(N)c12 | 66 |  |  |  |  |  | 
 |  | 110 | 320 | 100 | N#Cc1cn([C@@H]2O[C@H](CO)[C@@H](O)[C@@H]2N)c2ncnc(N)c12 | > 100 |  |  |  |  |  | 
2.7 | 5 | 5 | 14 | 3 | NC(=S)c1cn(C2C=CC(CO)O2)c2ncnc(N)c12 (stereo not given) | 18 |  |  |  |  |  | 
 |  |  |  |  | N#Cc1cn([C@@H]2O[C@H](CO)[C@@H](O)[C@H]2O)c2ncnc(N)c12 (stereo in doubt; A) [TOYOCAMYCIN] |  |  |  | 0.1 |  | 0.03 | 

SMILES | IC50 ([1]; Human betaherpesvirus 5) [µM] | IC50 ([2]; Homo sapiens, KB) [µM] | IC90 ([3]; Human betaherpesvirus 5) [µM] | IC50 ([4]; Human alphaherpesvirus 1) [µM] | IC50 ([6]; Mus musculus, L1210) [µM] | IC50 ([5]; Homo sapiens, HFF) [µM] | IC50 ([2]; kb) [µM] | IC90 [3] [µM] | IC50 [1] [µM] | IC50 [4] [µM] | IC50 ([5]; hff) [µM] | IC50 ([6]; l1210) [µM]
NC(=S)c1cn([C@@H]2O[C@H](CO)[C@@H](O)[C@H]2O)c2ncnc(N)c12 | 0.4 | 0.03 | 0.1 |  | 0.03 | 0.32 |  |  |  |  |  | 
NC(=S)c1cn([C@@H]2O[C@H](CO)[C@H](O)[C@H]2O)c2ncnc(N)c12 | 0.6 | 1 | 0.4 | 1.9 | 0.5 | 0.6 |  |  |  |  |  | 
NC(=S)c1cn([C@@H]2O[C@H](CO)[C@@H](O)[C@@H]2O)c2ncnc(N)c12 | 0.9 | 2 | 1.9 | 4.7 | 5 | 29 |  |  |  |  |  | 
Nc1nc2c(ncn2COC(CO)CO)c(=O)[nH]1 [GANCICLOVIR] |  | > 100 | 1.8 |  |  | > 100 |  |  |  |  |  | 
